Only some compounds are listed: those with a hit (about 2.5% of all), similar ones and a draw of the others.
Platelet DG rel: inhibitors of platelet dense granule secretion, primary screen, cell-based, MLPCN, human platelets; inhibition, %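 (compounds screened at 7.5 µM in platelet-rich plasma)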; actives 0.22% (n = 300,000); human platelet-rich plasma, SFLLRN dense granule ATP release, luminescence;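 active means mean replicate score, as percent of positive control, at or above 50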
TRPC4 potent: positive allosteric modulators of TRPC4, primary screen, cell-based, mouse TRPC4beta, HEK293 mu-opioid, Fluo-4 calcium. Short transient receptor potential channel 4 (Mus musculus), Q9QUQ5. DAMGO EC20, Fluo-4 Ca2+ flux; hits give high values. actives 0.42% (n = 310,000). B-score at 10 µM;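 active means B-score of calcium response area above 5 SD of library B-scores, with initial fluorescence ratio within 5 SD of library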;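 further: B-score of integrated fluorescence ratio over time as area under calcium response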
Target sequence (Q9QUQ5 whole entry, looked up): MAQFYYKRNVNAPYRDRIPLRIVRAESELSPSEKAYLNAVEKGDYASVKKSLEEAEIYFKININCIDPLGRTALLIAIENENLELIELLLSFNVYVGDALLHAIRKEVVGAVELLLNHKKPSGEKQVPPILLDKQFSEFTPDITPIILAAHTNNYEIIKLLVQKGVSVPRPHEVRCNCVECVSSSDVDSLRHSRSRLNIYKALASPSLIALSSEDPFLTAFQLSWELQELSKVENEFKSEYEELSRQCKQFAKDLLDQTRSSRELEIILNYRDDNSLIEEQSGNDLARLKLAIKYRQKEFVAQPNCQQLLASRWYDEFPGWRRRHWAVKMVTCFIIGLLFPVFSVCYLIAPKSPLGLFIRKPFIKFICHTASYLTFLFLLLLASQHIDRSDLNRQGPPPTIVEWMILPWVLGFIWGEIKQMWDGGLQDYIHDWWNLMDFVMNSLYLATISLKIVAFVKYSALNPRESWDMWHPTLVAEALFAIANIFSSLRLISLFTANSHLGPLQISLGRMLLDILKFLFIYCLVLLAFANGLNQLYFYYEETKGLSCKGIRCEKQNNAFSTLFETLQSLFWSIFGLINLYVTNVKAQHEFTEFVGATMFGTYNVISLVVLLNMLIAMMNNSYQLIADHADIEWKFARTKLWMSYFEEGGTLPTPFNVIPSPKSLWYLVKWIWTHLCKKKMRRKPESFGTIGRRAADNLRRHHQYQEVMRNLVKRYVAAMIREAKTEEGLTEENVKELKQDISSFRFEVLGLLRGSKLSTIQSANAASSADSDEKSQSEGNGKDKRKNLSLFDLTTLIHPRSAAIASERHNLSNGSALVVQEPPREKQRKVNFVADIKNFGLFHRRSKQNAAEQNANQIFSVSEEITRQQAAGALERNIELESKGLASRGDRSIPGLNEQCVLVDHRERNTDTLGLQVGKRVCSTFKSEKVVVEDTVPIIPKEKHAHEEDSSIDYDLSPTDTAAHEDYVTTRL
TRPC6 inhibitor: mouse TRPC6 channel inhibitors, primary screen, cell-based, HEK293, membrane potential dye; Short transient receptor potential channel 6 (Mus musculus), Q61143; ACh-evoked depolarization; hits give low values; B-score at 10 µM; actives 1.1% (n = 310,000);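 active means B-score under library mean minus 3 SD, initial fluorescence not abnormally high, positive integrated signal ratio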;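 further: B-score derived from integrated fluorescence ratio over the kinetic read; more negative B-score means stronger inhibition of depolarization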
TRPC6 activator: mouse TRPC6 channel activators, primary screen, cell-based, HEK293, membrane potential dye. AID 2550, 2010. B-score at 10 µM. actives 0.13% (n = 310,000). HEK293-TRPC6 membrane potential dye fluorescence; hits give high values. Short transient receptor potential channel 6 (Mus musculus), Q61143;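 active means B-score of the integrated fluorescence ratio above library mean plus 3 SD, and starting fluorescence ratio within library mean plus 5 SD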;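 further: higher score means more depolarization so channel activation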
TRPC4 act: activators of mouse TRPC4 channel, primary screen, Fluo4 calcium, HEK293 TRPC4beta/mu-opioid cells; Short transient receptor potential channel 4 (Mus musculus), Q9QUQ5; Fluo4 calcium fluorescence; hits give high values; B-score at 10 µM; actives 0.49% (n = 310,000);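 active means B-score above 5 SD of library B-scores, and initial fluorescence ratio not above library mean plus 5 SD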;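 further: positive B-score marks a calcium rise read as TRPC4 activation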
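Assay system: HEK293 stable line with TRPC4beta plus mu-opioid receptor; schedule: 45 min room-temperature Fluo4 loading, 110 s read; technique: kinetic Fluo4 calcium fluorescence; evaluation: integrated baseline-normalised fluorescence ratio, converted to per-well B score; controls: buffer (low) and maximal DAMGO (high)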
TRPC4 block: inhibitors of mouse TRPC4 channel, primary screen, Fluo4 calcium, HEK293 TRPC4beta/mu-opioid cells; DAMGO-evoked Fluo4 calcium flux; hits give low values; B-score at 10 µM; actives 0.39% (n = 300,000);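 active means B-score over 3 SD under the library average, no early fluorescence shift, positive overall ratio signal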
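Assay system: HEK293 cells with stable TRPC4beta plus mu-opioid receptor expression; Probe or stimulus: DAMGO in two steps, submaximal then maximal; Dosing: single-point compound dosing; Measured by: Fluo4 calcium-dye fluorescence, kinetic read; Read-out basis: B score from integrated Fluo4 fluorescence ratio.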
TRPC4 spec 2: second selectivity test of TRPC6 inhibitors: effect on mouse TRPC4 | shares compounds with TRPC6 inhibitor | HEK293 TRPC4/MOR, membrane potential dye fluorescence; channel activated by saturating DAMGO dose | inhibition, % at 10 µM | actives 42% (n = 920) | AID 2776;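 active means compounds whose fluorescence signal differed from control wells by over 3 SD, either direction, in both duplicate plates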
TRPC4 spec: mouse TRPC4 modulation by TRPC6 hits, confirmation, selectivity assay for TRPC6 inhibitor project, cell-based, HEK293 TRPC4/mu-opioid, membrane potential dye; membrane potential fluorescence; shares compounds with TRPC6 inhibitor; actives 61% (n = 920); activity change, negative = inhibition, % at 10 µM;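 active means rise or fall in signal beyond 3 SD of buffer-only wells in both replicate plates, either sign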;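 further: integrated kinetic ratio of fluorescence range over baseline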
HEK293 MPD ctr 2-1: nonspecific membrane potential effects, parental HEK293, confirmation, counter-screen for TRPC6 inhibitor project, cell-based, second counter screen; shares compounds with TRPC6 inhibitor; parental HEK293 membrane potential dye fluorescence; maximal acetylcholine challenge after compound addition; signal change vs control, % at 10 µM; actives 31% (n = 920); AID 2779, 2010;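 active means membrane potential signal moving either way by over 3 SD of the maximum-effect control, in both duplicate plates, meaning non-specific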
HEK293 MPD ctr-1: membrane potential modulation in parental HEK293, confirmation, counter-screen for TRPC6 inhibitor project, cell-based | shares compounds with TRPC6 inhibitor | parental HEK293 membrane potential dye fluorescence | membrane potential signal change, % at 10 µM | actives 60% (n = 920);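 active means membrane potential signal shifting up or down by more than 3 SD of buffer-only wells, on both duplicate plates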
HEK293 MPD ctr-2: parental HEK293 membrane potential modulation, confirmation, counter-screen for TRPC6 modulator project, cell-based | shares compounds with TRPC6 inhibitor | membrane potential dye fluorescence | membrane potential signal change, % at 10 µM | actives 51% (n = 2,400) | AID 488924, 2010;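 active means membrane potential signal moves up or down beyond 5 SD from buffer-only wells, on both duplicate plates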
HEK293 MPD ctr 2-2: parental HEK293 nonspecific activity of TRPC6 modulators, second screen; shares compounds with TRPC6 inhibitor; membrane potential dye fluorescence; after compound, maximal acetylcholine stimulation; inhibition, % at 10 µM; actives 14% (n = 2,400); AID 488926;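 active means membrane potential signal drops by more than 5 SD from the mean control signal, in both duplicate plates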;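 further: plate controls were acetylcholine ECmax control wells for no effect and buffer only wells for full effect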
TRPC4/MOR mod: TRPC4 modulation by TRPC6 hit compounds, confirmation, selectivity assay for TRPC6 modulator project, cell-based, HEK293 TRPC4/mu-opioid, membrane potential dye, mouse | shares compounds with TRPC6 inhibitor | membrane potential fluorescence | percent change from control (negative = decrease, positive = increase), % at 10 µM | actives 69% (n = 2,400);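 active means membrane potential signal moved up or down beyond 5 SD of buffer control wells, in both duplicate plates, actives on both sides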;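 further: plate controls were assay buffer wells for no effect and DAMGO maximal-effect wells for full effect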
TRPC4/MOR inh 2: second check of whether TRPC6 modulators also affect mouse TRPC4; shares compounds with TRPC6 inhibitor; HEK293 TRPC4/mu-opioid, membrane potential dye fluorescence; stimulated with maximal-effect DAMGO; inhibition, % at 10 µM; actives 55% (n = 2,400);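 active means drop in membrane potential signal beyond 5 SD of the control wells in both duplicate plates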;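 further: TRPC4 counter screen for TRPC6 hits run under conditions tuned for TRPC6 not TRPC4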
TRPC6 block conf: mouse TRPC6 channel inhibitors, confirmation, HEK293 cells, membrane potential dye, duplicate; shares compounds with TRPC6 inhibitor; ACh-evoked depolarization; inhibition, % at 10 µM; actives 43% (n = 3,300);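 active means fluorescence ratio falls more than 5 SD below the full-stimulation control mean, in both duplicate runs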;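 further: integrated fluorescence ratio of peak minus minimum over baseline after agonist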
TRPC6 act conf: mouse TRPC6 channel activators, confirmation, HEK293 cells, membrane potential dye, duplicate | shares compounds with TRPC6 inhibitor | HEK293-TRPC6 membrane potential dye fluorescence, FDSS | activation, % at 10 µM | actives 11% (n = 2,800) | AID 488961, 2010;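 active means ratio signal rise beyond 5 SD above unstimulated control wells' mean, seen in both duplicate runs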;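 further: plate controls were buffer EC0 wells for no effect and acetylcholine ECmax response for full effect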
An asterisk follows results filed as active; i = inactive; nt = no result given.

SMILES	Platelet DG rel	TRPC4 potent	TRPC6 inhibitor	TRPC6 activator	TRPC4 act	TRPC4 block	TRPC4 spec 2	TRPC4 spec	HEK293 MPD ctr 2-1	HEK293 MPD ctr-1	TRPC6 block conf	TRPC6 act conf	others
O=C(c1ccc(-c2ccccc2Cl)o1)N1CCN(S(=O)(=O)c2cccs2)CC1	-1.7	i	i	i	i	i	nt	nt	nt	nt	nt	nt
Cc1c(Cl)cccc1NC(=O)CSc1nccn1C	26.2	i	i	i	i	i	nt	nt	nt	nt	nt	nt
O=C(Nc1cccc2c1[nH]c1ccccc12)C(F)(F)F	0.9	i	i	i	i	i	nt	nt	nt	nt	nt	nt
CSc1nc(SCC(=O)NCC2CCCO2)c2c3c(sc2n1)CN(C)CC3 (stereo unspecified)	0.1	i	-4.99*	i	i	i	nt	nt	nt	nt	i	i	HEK293 MPD ctr-2=-134.5%*;HEK293 MPD ctr 2-2=i;TRPC4/MOR mod=-28.5%*;TRPC4/MOR inh 2=i
Cc1cccn2c(=O)c3cc(C(=O)NCC4CCCO4)c(=N)n(CC4CCCO4)c3nc12 (stereo unspecified)	4.8	i	i	i	i	i	nt	nt	nt	nt	nt	nt
Cc1ccc(-n2nc3c(c2NC(=O)c2c(-c4ccccc4Cl)noc2C)CS(=O)(=O)C3)c(C)c1	1.0	i	-5.47*	i	i	i	nt	nt	nt	nt	i	nt	HEK293 MPD ctr-2=100.0%*;HEK293 MPD ctr 2-2=i;TRPC4/MOR mod=24.0%*;TRPC4/MOR inh 2=i
Cc1ccc(-n2c(SCC(N)=O)nnc2-c2ccc(S(=O)(=O)N3CCCCC3)cc2)c(C)c1	-4.6	i	-6.03*	i	i	i	nt	nt	nt	nt	41.0%*	i	HEK293 MPD ctr-2=i;HEK293 MPD ctr 2-2=i;TRPC4/MOR mod=39.5%*;TRPC4/MOR inh 2=i
